Rows were chosen to be rich in hits. Some 1.8% of all compounds tested hit in one or more screens of this group.
TNAP inh hiacc: human TNAP enzyme inhibitors, primary screen, biochemical, luminescent, high phosphate acceptor level, uHTS; Alkaline phosphatase, tissue-nonspecific isozyme (Homo sapiens), P05186; inhibition, % at 20 µM; 200,000 compounds, 0.03% hits; purified TNAP, CDP-star luminescence, 1 M DEA;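 active = over 50% inhibition of tissue-nonspecific alkaline phosphatase at 20 µM in the single-dose screen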;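 note: plate controls were DMSO wells for no effect and EDTA-quenched wells as full inhibition for full effect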
Autophagy HCS: autophagy modulators in MEF cells, primary screen, imaging, high-content, MEF GFP-LC3 | MEF GFP-LC3 puncta imaging; test concentration mostly 10 µM | calls only at 10 µM (by protocol) | 190,000 compounds, 0.98% hits;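 active = percentage of spot-positive cells more than 3 SD above its plate mean, without a fluorescence outlier flag or 80% toxicity; inconclusive = no clear call, values can overlap the other calls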;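 note: spot-positive cell cutoff set from DMSO-treated cells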
Insulin prom up: insulin promoter activators in MIN6 cells, imaging, high-content screening, mouse beta cells; 190,000 compounds, 0.3% hits; z-score at 5 µM; AID 1625, 2009; MIN6 insulin promoter-GFP reporter; hits give high values;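 active = z-score above 3 at 5 µM with at least 500 cells counted in the well; inconclusive = wells under 500 cells, flagged as cytotoxic or low count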
NCF1 inh: p47phox/p22phox peptide binding inhibitors, primary screen, biochemical, uHTS, NADPH oxidase regulatory subunit; Neutrophil cytosol factor 1 (Homo sapiens), P14598; fluorescence polarization, 2 h; 220,000 compounds, 0.53% hits; inhibition, % at 24.7 µM;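 active = inhibition above about 30%, limit read from the data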;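 note: 0% = p47phox with labelled peptide and 100% = labelled peptide alone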
Target sequence (P14598 whole entry, looked up): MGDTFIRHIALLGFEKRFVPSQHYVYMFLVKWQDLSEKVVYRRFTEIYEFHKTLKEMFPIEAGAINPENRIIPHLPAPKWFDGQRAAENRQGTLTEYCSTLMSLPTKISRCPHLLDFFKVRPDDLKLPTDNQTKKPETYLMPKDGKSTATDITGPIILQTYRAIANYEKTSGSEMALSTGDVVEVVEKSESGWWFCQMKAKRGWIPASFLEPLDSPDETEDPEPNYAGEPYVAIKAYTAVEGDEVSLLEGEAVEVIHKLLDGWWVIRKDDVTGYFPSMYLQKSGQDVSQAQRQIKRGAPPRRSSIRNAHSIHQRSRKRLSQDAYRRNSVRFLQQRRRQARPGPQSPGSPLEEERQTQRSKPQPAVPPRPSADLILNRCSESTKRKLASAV
TNAP act hiacc: TNAP activators at high phosphate acceptor level, primary screen, biochemical, luminescence, uHTS | activation factor at 20 µM | purified TNAP, CDP-star luminescence, 1 M DEA, 30 min; hits give high values; 0 = EDTA background, 1 = DMSO-only activity | 200,000 tested, under 10 active;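 active = activation factor at least 2 at 20 µM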
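Measured by: Luminescent substrate turnover signal | Test system: Human TNAP | Input: TNAP 1/800 final | Dosing: 20 µM single point | Schedule: 30 min, room temperature | Controls: EDTA wells as negative control, DMSO wells as positive control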
TNAP inh noacc: human TNAP enzyme inhibitors, primary screen, biochemical, luminescent, no phosphate acceptor, uHTS; Alkaline phosphatase, tissue-nonspecific isozyme (Homo sapiens), P05186; inhibition, % at 20 µM; purified TNAP, CDP-star luminescence, 30 min; 200,000 compounds, 0.26% hits; AID 1012, 2008;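 active = tissue-nonspecific alkaline phosphatase inhibition above about 50% at 20 µM in the single-dose screen, limit read from the data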;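 note: 0% = DMSO negative control and 100% = EDTA positive control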
* marks the source's active call; other numbers are inactive results.

Results for COCc1cc(C)nc(OCC(=O)N/N=C/c2ccc(-c3cc([N+](=O)[O-])ccc3C)o2)c1C#N ?
TNAP inh hiacc: 0; Autophagy HCS: inactive; Insulin prom up: 1.6; NCF1 inh: 3; TNAP act hiacc: 1; TNAP inh noacc: -2

How did NC(=O)[C@@H]1CCNc2c(I)cc([N+](=O)[O-])cc2C(=O)N[C@@H](CCC(=O)O)C(=O)N[C@@H](CO)C(=O)N1 do in these assays?
TNAP inh hiacc: 0; Autophagy HCS: inactive; Insulin prom up: 1.1; NCF1 inh: -6; TNAP act hiacc: 1; TNAP inh noacc: -10

Results for NC(=S)Nc1ncc(CCN2CCOCC2)c(-c2ccc(F)cc2)n1 ?
TNAP inh hiacc: -3; Autophagy HCS: inactive; Insulin prom up: 1.3; NCF1 inh: -2; TNAP act hiacc: 1; TNAP inh noacc: -4

What do the screens show for `CCOC(=O)c1c2ccc(OCC(=O)N/N=C/c3ccc(Cl)cc3)cc2n2ccccc12`?
TNAP inh hiacc: 1; Autophagy HCS: active; Insulin prom up: 1.6; NCF1 inh: 4; TNAP act hiacc: 1; TNAP inh noacc: -4

What do the screens show for `O=C(CSc1nnc2c3ccccc3c3ccccc3c2n1)Nc1ccccc1`?
TNAP inh hiacc: -5; Autophagy HCS: active; Insulin prom up: -0.67; NCF1 inh: -168; TNAP act hiacc: 1; TNAP inh noacc: -10

What do the screens show for `N#CCCn1cc(/C=N/NC(N)=S)c(-c2ccccc2)n1`?
TNAP inh hiacc: 0; Autophagy HCS: inactive; Insulin prom up: 0.02; NCF1 inh: -10; TNAP act hiacc: 1; TNAP inh noacc: 56*

Results for CCC1CCCCN1Cc1nc(Cc2ccccc2Cl)no1 (stereo unspecified) ?
Insulin prom up: -0.08; NCF1 inh: 6

Results for COCCCNCC#CCOc1ccc(OC)cc1 ?
TNAP inh hiacc: -6; Autophagy HCS: active; Insulin prom up: 0.3; NCF1 inh: 6; TNAP act hiacc: 1.1; TNAP inh noacc: -9

Results for C=CCN(C(=O)CNC(=O)c1cccs1)C(C(=O)NC1CCCCC1)c1cccnc1 (stereo unspecified) ?
TNAP inh hiacc: -5; Autophagy HCS: inactive; Insulin prom up: 0.01; NCF1 inh: 47*; TNAP act hiacc: 1.1; TNAP inh noacc: -7

How did Cc1cnc(C)c(N2CCC(C(=O)NCc3cccs3)CC2)n1 do in these assays?
TNAP inh hiacc: -11; Autophagy HCS: inactive; NCF1 inh: -5; TNAP act hiacc: 1.1; TNAP inh noacc: -14

Results for COc1cccc(C(=O)NC2CC3CCCC(C2)N3CC(=O)Nc2ccccc2)c1 (stereo unspecified) ?
TNAP inh hiacc: 2; Autophagy HCS: inactive; Insulin prom up: 0.35; NCF1 inh: 58*; TNAP act hiacc: 1; TNAP inh noacc: -13

Results for NN/C(=C\[N+](=O)[O-])Nc1ccc(Cl)cc1 ?
TNAP inh hiacc: 5; Autophagy HCS: inactive; Insulin prom up: 0.19; NCF1 inh: -2; TNAP act hiacc: 1; TNAP inh noacc: -6

How did CCn1cc(-c2ccnc3cc(C(=O)O)nn23)c(C)n1 do in these assays?
TNAP inh hiacc: 1; Autophagy HCS: inactive; Insulin prom up: 1.9; NCF1 inh: 3; TNAP act hiacc: 1; TNAP inh noacc: -2

Results for Cc1nc2ccccn2c1C(=O)/C=C/c1cccc([N+](=O)[O-])c1 ?
TNAP inh hiacc: -2; Autophagy HCS: active; Insulin prom up: -0.21; NCF1 inh: 20; TNAP act hiacc: 1; TNAP inh noacc: -6

How did N#Cc1nc(Cl)c(Cl)c(NN)c1Cl do in these assays?
NCF1 inh: -99

Results for CCCC(=O)Nc1cccc(C(=O)Nc2ccccc2OCC)c1 ?
TNAP inh hiacc: -7; Autophagy HCS: inactive; Insulin prom up: 0.46; NCF1 inh: 7; TNAP act hiacc: 1.1; TNAP inh noacc: -4

How did CC1=NOC(=O)/C1=C\c1ccc(-c2ccc(Br)cc2)o1 do in these assays?
TNAP inh hiacc: 3; Autophagy HCS: inactive; NCF1 inh: 44*; TNAP act hiacc: 1; TNAP inh noacc: -4

How did CN1CCN(c2ccc(-c3ccc4ccccc4n3)cc2)CC1 do in these assays?
TNAP inh hiacc: -8; Autophagy HCS: active; Insulin prom up: 2; NCF1 inh: -5; TNAP act hiacc: 1.1; TNAP inh noacc: -13

How did CCS(=O)(=O)c1ccc2oc(SCC(=O)NC3CCCC(C)C3C)nc2c1 (stereo unspecified) do in these assays?
TNAP inh hiacc: -5; Autophagy HCS: inactive; Insulin prom up: 4.3*; NCF1 inh: -2; TNAP act hiacc: 1.1; TNAP inh noacc: -13

Results for C/C(CC(=O)Nc1ccc(Cl)cc1Cl)=N\NC(=O)c1cnccn1 ?
Insulin prom up: 0.13; NCF1 inh: -8

How did CCOc1cc(/C=C2/NC(=O)NC2=O)cc(Br)c1OCc1ccc(C(=O)O)cc1 do in these assays?
TNAP inh hiacc: -2; Autophagy HCS: active; Insulin prom up: 1.7; NCF1 inh: -17; TNAP act hiacc: 1; TNAP inh noacc: -1

What do the screens show for `O=c1oc2ccccc2cc1-c1csc(Nc2nc3ccc(F)cc3s2)n1`?
TNAP inh hiacc: 1; Autophagy HCS: inactive; Insulin prom up: -0.08; NCF1 inh: -60; TNAP act hiacc: 1; TNAP inh noacc: -6

How did CCOC(=O)C1(O)CC(C)=NN1C(=O)c1cccc(Cl)c1 (stereo unspecified) do in these assays?
TNAP inh hiacc: -1; Autophagy HCS: inactive; Insulin prom up: 0.13; NCF1 inh: 5; TNAP act hiacc: 1; TNAP inh noacc: -20

What do the screens show for `COc1ccc(-c2cc3ccccc3oc2=O)cc1NC(=O)c1ccc([N+](=O)[O-])o1`?
TNAP inh hiacc: -1; Autophagy HCS: inactive; Insulin prom up: -0.49; NCF1 inh: 40*; TNAP act hiacc: 1; TNAP inh noacc: -6

What do the screens show for `CS(=O)(=O)N1CCN(c2ccc([N+](=O)[O-])c(N3CCOCC3)c2)CC1`?
TNAP inh hiacc: 7; Autophagy HCS: inactive; Insulin prom up: -0.12; NCF1 inh: -9; TNAP act hiacc: 0.9; TNAP inh noacc: 2

What do the screens show for `Cc1cccc(NC(=O)CCN2C(=O)C3C4C=CC(C4)C3C2=O)n1` (stereo unspecified)?
TNAP inh hiacc: -4; Autophagy HCS: inactive; Insulin prom up: 0.55; NCF1 inh: 2; TNAP act hiacc: 1; TNAP inh noacc: -12

How did O=C(O)CCCN1C(=O)NC2NC(=O)NC21 (stereo unspecified) do in these assays?
TNAP inh hiacc: -5; Autophagy HCS: active; Insulin prom up: 0.47; NCF1 inh: -4; TNAP act hiacc: 1.1; TNAP inh noacc: -11
